For 97 molecules, cytotoxicity results are on record in ChEMBL document CHEMBL4513216, “Probing the Open Global Health Chemical Diversity Library for Multistage-Active Starting Points for Next-Generation Antimalarials” (ACS Infect Dis, 2020).

This data set in a line: Toxicity liver stage against HepG2, at 10uM. The class given is cell-based. The conditions noted are these: human, HepG2-A16-CD81EGFP cells; read-out: INHIBITION
Details: test concentration 10 uM, cell line HepG2-A16-CD81EGFP. Put shortly: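 Uninfected HepG2-A16-CD81EGFP cells, 3 × 10^3 per well, 1536-well, plated on prespotted compound at 10 μM final, parasite-free screening media added to match infected plates; puromycin 10 μM positive, DMSO 0.5% negative; run in parallel with 48 h PbLuc assay at 37 °C, 5% CO2; viability by CellTiter-Glo luminescence, normalized to controls.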
For `CCCc1noc(C2CC(=O)N(CCN(C)C)C2)n1` (configuration not stated), the cytotoxicity at 10 µM stood at 5.48%. In the case of `CNC(=O)[C@@H]1C[C@H](n2cc(-c3ccc(CN4CC=CC4)cc3)nn2)CN1`, the cytotoxicity at 10 µM came out at 3.46%. For `c1cnc2c(c1)nc1n2[C@@H](CNCc2nccs2)COC1` the value was -2.66%. As to `N#Cc1cccc(C(=O)N2CCc3ncc(Cn4cccn4)n3CC2)c1`, the cytotoxicity at 10 µM amounted to 5.84%. As to `N#Cc1ccccc1CN1CCCC(c2nccn2CC2CCC2)C1` (configuration not stated), the cytotoxicity at 10 µM is -5.06%. Under `CCc1nnc2n1CCN(C(=O)CCc1ccc(C)c(Cl)c1)C2` stands -4.01%; under `Cc1cc(N)nc(SC2CCCN(Cc3ccccc3)C2=O)n1` (configuration not stated), -5.45%; under `CN(C)C(=O)C1(CCCc2ccncc2)CCCN1` (configuration not stated), 0.59%. Under `CCn1cc(Br)c(C(=O)NCc2ccccc2)n1` stands 7.61%; under `CS(=O)(=O)NCCC1CCCCN1C(=O)NCc1ccccn1` (configuration not stated), -0.871%; under `CCCN(C)c1ccc(C(=O)NCc2ccnc(C)n2)cc1`, 6.6%. With `O=C([C@H]1C[C@H]2OCC[C@H]2N(CC2CC2)C1)N1CCCCO1`, the cytotoxicity at 10 µM was -69.2%. On to `CCOc1cccc(COC(=O)c2cc(C)on2)n1`, for which the cytotoxicity at 10 µM is -5.08%.

As to `Cc1nn(C)c2cnn(C(C)C(=O)NCc3cccnc3)c12` (configuration not stated), the cytotoxicity at 10 µM was found to be 9.77%. Consider `N#Cc1ccccc1OCCN1CCCC1Cn1cncn1` (configuration not stated), for which the cytotoxicity at 10 µM is -10.7%. Under `CCC(C)(C)NC(=O)Cn1cc(C(N)=O)c(-c2ccccc2)n1` stands -6.84%; under `Cc1ccc(N2CC[C@@H]3CN(Cc4cc[nH]n4)C[C@@H]3C2)nn1`, 3.47%; under `O=C(c1cscn1)N1CCCC(n2cncn2)C1` (configuration not stated), 0.301%. For `CCCC(=O)N1CCC2(CC1)OCCO2` the value was 5.22%; for `COc1cccc(C(=O)NC(c2ccccn2)C2CCC(CN)CC2)c1` (configuration not stated), -9.33%.

Take `CCCn1ccnc1CN1C[C@@H](NC(C)=O)[C@H](c2ccc(C)cc2)C1`: the cytotoxicity at 10 µM amounted to 1.9%.

Take `CSCc1ccc(N2CCC(C(O)CC(C)C)CC2)nc1` (configuration not stated): the cytotoxicity at 10 µM was 11.4%.

Turning to `CCN1CCN(C(C)CNC(=O)Nc2nnc(C(C)C)s2)CC1` (configuration not stated), the cytotoxicity at 10 µM worked out at 1.06%. In the case of `Cc1noc(C)c1CN1CCO[C@H]2CN(C(=O)C3CCOCC3)C[C@H]21`, the cytotoxicity at 10 µM was 0.845%. Under `Cc1ccc(CNC(=O)NCCCO)cc1` stands -16.2%; under `Cn1cc(S(=O)(=O)NC(=O)C2(c3ccccc3)CCC2)cn1`, -6.85%. With `CN(C)C(=O)c1cnc2n1CCN(Cc1ccsc1)C2`, the cytotoxicity at 10 µM was -68%.

Regarding `COc1c(C)cnc(CN2CCOC(Cn3nc(C)nc3C)C2)c1C` (configuration not stated), the cytotoxicity at 10 µM is -13.1%.

`CCOc1ncccc1Cn1cc(-c2nccn2C)nn1`: the cytotoxicity at 10 µM was -1.38%. Under `Cc1noc(-c2ccc(Oc3cccc(CN4CCCC4)c3F)nc2)n1` stands -6.03%.

As for `CS(=O)(=O)N1Cc2nc(C(=O)NCc3ccccc3)oc2C1`, the cytotoxicity at 10 µM was -3.46%.

Take `COc1cccc([C@H]2CN(C(=O)c3nnc4n3CCCC4)C[C@@H]2N)c1`: the cytotoxicity at 10 µM is -2.57%.

With `FC(F)(F)CN1CCC(CNc2nc3ccccc3o2)C1` (configuration not stated), the cytotoxicity at 10 µM was 2.7%. Regarding `CC(c1nc(C2CC2)no1)N(C)Cc1cccc(F)c1` (configuration not stated), the cytotoxicity at 10 µM is -5.43%. For `CC(NC(=O)CN(C)C(C)C)c1ccc(Oc2cccnc2)c(F)c1` (configuration not stated) the value was 2%.

With `CCOCC(=O)N(Cc1ccccn1)Cc1ccccc1C`, the cytotoxicity at 10 µM turned out to be 3.21%.

With `Cc1cc(C)nc(C2CCCN2C(=O)c2cnco2)n1` (configuration not stated), the cytotoxicity at 10 µM is -1.45%. For `CN(C(=O)c1ccc(Cl)cn1)c1ccccc1S(C)(=O)=O` the value was -7.17%. Under `Cc1cnn(C2CCCN(C(=O)c3ccc(O)nc3)C2)c1` (configuration not stated) stands -2.78%. For `COc1ccc(NC(=O)c2cnc(N(C)C3CCCCC3)nc2N)cc1` the value was -3.64%. Regarding `Cc1noc(-c2ccc(N3CCN(Cc4nccn4C)CC3)nc2)n1`, the cytotoxicity at 10 µM is 3.19%.

In the case of `Cc1nc2cc(CNC(=O)C3CC(=O)N(CCN(C)C)C3)ccc2n1C` (configuration not stated), the cytotoxicity at 10 µM is -4.31%. Under `CN(C(=O)NCc1ccncc1)C1CCN(c2ccccc2)C1=O` (configuration not stated) stands -13.5%; under `CCN(C(C)c1cccc(O)c1)S(=O)(=O)c1cccnc1` (configuration not stated), 10.8%; under `CSCCNC(=O)c1coc(COc2ccc3sc(C)nc3c2)n1`, -1.51%. For `CCc1nc(NCCn2cccn2)c2c(n1)c(C)nn2C` the value was 5.97%. For the molecule `COc1ccc2nc(C[C@@H]3C[C@@H](C(C)C)[C@H](CN)C=C3C)[nH]c2n1`, the cytotoxicity at 10 µM was found to be 3.38%. Under `CCC(=O)N(CCC(=O)O)Cc1ccc(F)c(F)c1` stands -1.99%; under `COc1ccccc1N1CCC(CNCc2cccc(O)c2)C1` (configuration not stated), -9.04%; under `Cc1cc(Cl)c(C)c(S(=O)(=O)N2CCN(Cc3ccncc3)CC2)c1Cl`, 1.76%. Consider `Cc1nc(NC(=O)c2c(-n3cnnn3)sc(C)c2C)sc1C`, for which the cytotoxicity at 10 µM was found to be 2.13%. Under `CC(NC(=O)c1ccnn1C)c1ccc(OCC2CC2)c(F)c1` (configuration not stated) stands 48.8%; under `CN(CCC#N)C(=O)Cn1nnnc1C(C)(C)C`, -46.3%. For `COc1ccccc1OC1CCN(C(=O)CCCn2ccnc2)CC1` the value was -183%; for `Cc1nc(N2CCCC2)ncc1-c1cc(O)nc(N2CCCCC2)n1`, 10.7%. Consider `CC1CCc2sc(C(=O)Nc3cnn(C)c3)cc2C1` (configuration not stated), for which the cytotoxicity at 10 µM is 9.48%. For `COc1ccc(CN(C)C(=O)CN2CC(n3cccn3)C2)cc1F` the value was -0.717%; for `CC1(C)Cc2nc(C(C)(C)C)ncc2C(NC(=O)CN)C1` (configuration not stated), -6.55%; for `COc1ccc(CCNC(=O)N2CCCC(c3nncn3C)C2)cc1` (configuration not stated), -3.92%.

Consider `CN(CC(N)=O)CC1(c2ccc(Br)cc2)CC1`, for which the cytotoxicity at 10 µM worked out at 2.17%. For `COc1ccc2c(c1)CC(NCc1cccc(CO)c1)CC2` (configuration not stated) the value was -51.8%. Turning to `Cn1ccnc1CN(CCO)C(=O)c1nc2ccccc2s1`, the cytotoxicity at 10 µM came out at 4.46%. For `Cc1ccsc1CN(c1nc(CCN)nc2ccccc12)C1CC1` the value was 11.7%. `Fc1ccc2[nH]c3c(c2c1)CCN1C(c2ccncc2)N2CCC31CC2` (configuration not stated): the cytotoxicity at 10 µM is 4.67%.

For `CC(=O)NCC1CCCN(C(=O)Cc2c(C)noc2C)C1` (configuration not stated), the cytotoxicity at 10 µM is 17.4%. In the case of `Cc1nnc([C@@H]2CC[C@@H]3[C@@H](CCN3S(=O)(=O)C3CC3)O2)o1`, the cytotoxicity at 10 µM is -77%. As to `Cc1ccc(S(=O)(=O)N(C)c2ccsc2C(=O)NCC(C)C)cc1`, the cytotoxicity at 10 µM amounted to 10.6%.

As for `FC(F)(F)Cn1ccnc1CNCCn1cccn1`, the cytotoxicity at 10 µM was -6.4%. Under `Cc1noc(C)c1CN(C)C(=O)c1cnc(C2CC2)nc1O` stands -4.65%; under `COCCCN1Cc2cccc(NC(=O)c3cc(F)cc(F)c3)c2C1`, 2.28%. As for `Cc1cccc(N2N=C(C(=O)NC(C)CCc3ccco3)CCC2=O)c1` (configuration not stated), the cytotoxicity at 10 µM is -10.1%.

As to `CC(C)=CCCC(C)CN1CCC(n2cc(C(=O)NCCO)nn2)CC1` (configuration not stated), the cytotoxicity at 10 µM turned out to be 0.232%. For `CCCc1nc(CN2CCCC2Cn2cncn2)no1` (configuration not stated) the value was -2%. With `CCN(CCC(=O)OC)C(=O)c1cccc(Cn2nc(C)cc2C)c1`, the cytotoxicity at 10 µM stood at 7.59%. Under `CC(c1ncc(C(C)(C)C)o1)N1CCN(Cc2ccco2)CC1` (configuration not stated) stands 5.3%; under `CCNC(=O)NC[C@@H]1C=C(C)[C@H](CC(=O)NCCN(C)C)C[C@H]1C(C)C`, 2.43%. Take `CCc1ncc2c(n1)CN(C(C(N)=O)c1ccccc1)CC2` (configuration not stated): the cytotoxicity at 10 µM was -2.35%. For `CC(=O)N1CCN(CCNS(=O)(=O)c2cc(F)cc(F)c2)CC1` the value was 7.24%; for `CC(C)CNC(=O)c1cccc(Oc2ccc3nncn3n2)c1`, -1.95%. Consider `CC(SCC(=O)N(C)CC(=O)NC1CC1)c1ccc(F)c(F)c1` (configuration not stated), for which the cytotoxicity at 10 µM is -0.369%. For `CC(C)n1ccnc1C1CCCN(c2ccccn2)C1` (configuration not stated) the value was 1.28%; for `Cc1nccn1-c1cc(CNC(=O)c2ccnc(N(C)C)c2)ccn1`, 2.32%; for `c1cc(-c2c[nH]c([C@@H]3COCCN3CC3CC3)n2)ccn1`, 6.82%.

On to `Cc1cc(C)n(CC(=O)N2CCCCC2CCN(C)C)c(=O)n1` (configuration not stated), for which the cytotoxicity at 10 µM is -14.7%. Turning to `COc1cc(CN2CCC(O)(c3ccc(C)cn3)CC2)cc(Cl)c1OC`, the cytotoxicity at 10 µM was -132%. For `COc1ccccc1OCC(=O)NCc1ncc(C)c(OC)c1C` the value was -6.63%; for `CN(C)C(=O)CN1C[C@H]2CCN(C(=O)c3ccncc3)CC[C@H]2S1(=O)=O`, -1.55%. For `O=C(NCCn1cnc(C2CCCC2)cc1=O)c1ccc(=O)[nH]n1` the value was -0.895%. Under `CC(=O)N[C@@H]1CN(C2CCN(c3cccc(C)c3C)CC2)C[C@H]1C(C)C` stands -11.7%. Consider `COc1cc(CN2CCC(COCc3ccccc3)CC2)cc(OC)c1`, for which the cytotoxicity at 10 µM is -3.38%.

Take `C1CC(CN2C[C@@H]3C[C@@H](c4nnc(C5CC5)o4)O[C@@H]3C2)CCO1`: the cytotoxicity at 10 µM worked out at 6.58%.

Consider `CSc1cccc(CNC(=O)C2CC(=O)N(CCN(C)C)C2)c1` (configuration not stated), for which the cytotoxicity at 10 µM is -4.15%.

On to `Cc1ccccc1C(=O)NCc1ccc(N2CCNC(=O)C2)c(F)c1`, for which the cytotoxicity at 10 µM is -13.8%. For the molecule `O=c1ccc(-c2cccs2)nn1CN1CCCCCC1`, the cytotoxicity at 10 µM is -5.51%.

On to `Cc1ccc(-c2cc(CNc3ncnc4c3CCNCC4)no2)cc1`, for which the cytotoxicity at 10 µM was determined as 13%. For `Cn1cccc1C(=O)N1CCc2ncnc(N3CCCC3)c2CC1` the value was -1.31%. For `CC(=O)NCC1CCN(C(=O)NCCc2ccc3c(c2)OCO3)CC1` the value was -5.22%.
